Measurements from different studies.
Lines come from different studies, so protocols differ.
Target: Serine/threonine-protein kinase haspin (HASPIN, Homo sapiens, UniProt Q8TF76)
One construct used (Q8TF76 1-798): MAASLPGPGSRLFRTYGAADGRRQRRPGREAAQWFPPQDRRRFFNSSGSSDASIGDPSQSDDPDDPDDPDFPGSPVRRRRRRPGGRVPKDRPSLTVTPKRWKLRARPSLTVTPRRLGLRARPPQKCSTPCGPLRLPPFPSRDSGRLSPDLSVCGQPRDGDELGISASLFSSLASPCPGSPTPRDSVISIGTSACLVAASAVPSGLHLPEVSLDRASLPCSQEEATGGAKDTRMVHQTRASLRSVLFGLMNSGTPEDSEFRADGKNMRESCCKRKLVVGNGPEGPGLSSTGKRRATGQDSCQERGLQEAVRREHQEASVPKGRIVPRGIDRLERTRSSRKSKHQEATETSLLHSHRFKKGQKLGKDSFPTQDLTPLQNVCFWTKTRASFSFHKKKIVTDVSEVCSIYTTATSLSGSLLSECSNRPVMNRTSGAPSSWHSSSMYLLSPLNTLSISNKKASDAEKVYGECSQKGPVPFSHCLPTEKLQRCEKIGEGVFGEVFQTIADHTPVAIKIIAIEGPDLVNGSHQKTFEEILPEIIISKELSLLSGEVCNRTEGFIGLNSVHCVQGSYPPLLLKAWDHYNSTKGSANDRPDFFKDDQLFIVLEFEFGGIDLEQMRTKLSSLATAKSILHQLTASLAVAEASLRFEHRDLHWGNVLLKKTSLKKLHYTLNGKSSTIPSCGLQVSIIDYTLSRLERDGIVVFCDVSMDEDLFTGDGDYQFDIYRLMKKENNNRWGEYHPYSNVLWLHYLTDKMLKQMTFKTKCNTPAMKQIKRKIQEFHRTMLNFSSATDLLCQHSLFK

O=c1cc(-c2cccc3c2Sc2ccccc2S3)oc(N2CCOCC2)c1
remaining activity (enzyme activity; inhibitor; 0.5 µM): 106%

Cc1ccc(Nc2nccc(N(C)c3ccc4c(C)n(C)nc4c3)n2)cc1S(N)(=O)=O
inhibition (enzyme activity; inhibitor; 10 µM): 8%

Nc1ncnc2occ(-c3ccc(NC(=O)Nc4cc(C(F)(F)F)ccc4F)cc3)c12
remaining signal (cell-free assay; 20 µM): 43%

CCN(CC)c1ccc(C2=NNC(=O)CC2C)cc1[N+](=O)[O-] (centres unmarked)
remaining activity (enzyme activity; inhibitor; 10 µM): 106%

CC(=O)Nc1c(C(C)=O)c(=O)n(C)c2nc(-c3ccc(Cl)cc3Cl)c(-c3ccc(Cl)cc3)cc12
remaining binding (cell-free assay; competition with immobilised ligand; 1 µM): 100%

CCN(CC)CCNC(=O)c1c(C)[nH]c(/C=C2\C(=O)Nc3ccc(Cl)cc32)c1C
remaining activity (enzyme activity; inhibitor; 0.5 µM): 82.9%

COc1ccc2c(O[C@@H]3C[C@H]4C(=O)N[C@]5(C(=O)O)CC5/C=C\CCCCC[C@H](NC(=O)OC5CCCC5)C(=O)N4C3)cc(-c3csc(NC(=O)C(C)C)n3)nc2c1C (some centres unmarked)
remaining binding (cell-free assay; competition with immobilised ligand; 1 µM): 97%

O=C1NC(=O)c2cc(Nc3ccc(F)cc3)c(Nc3ccc(F)cc3)cc21
remaining signal (cell-free assay; 0.5 µM): 95.1%

CC(=O)c1c(NS(C)(=O)=O)c2cc(-c3ccc(Cl)cc3)c(-c3ccc(Cl)cc3Cl)nc2n(C)c1=O
remaining binding (cell-free assay; competition with immobilised ligand; 1 µM): 92%

CC(C)(C)c1nc2c(s1)c1nc(N)ncc1c1ccc(NS(=O)(=O)c3c(F)cccc3F)c(F)c12
remaining activity (enzyme activity; inhibitor; radiometric; 1 µM): 118%

Cn1cnc(Br)c1C1=CN(c2ncnc3[nH]cnc23)CCS1
inhibition (enzyme activity; inhibitor; radiometric; 50 nM): 32.9%

CNC(=O)c1cc(Oc2ccc(NC(=O)Nc3ccc(Cl)c(C(F)(F)F)c3)cc2)ccn1
inhibition (enzyme activity; inhibitor; 0.3 µM): 8%

Cn1cncc1C1=CN(c2ncnc3[nH]cnc23)CCS1
inhibition (enzyme activity; inhibitor; radiometric; 50 nM): 25.6%

COc1cc(-c2cc(-c3ccc(N4CCNCC4)cc3)cnc2C)cc(OC)c1OC
inhibition (enzyme activity; inhibitor; 1 µM): 3%

O=C(Nc1ccc(Oc2ccc(F)cc2)cc1)N1CCc2ncccc2[C@H]1c1ccc(F)cc1
remaining binding (cell-free assay; competition with immobilised ligand; 1 µM): 85%

COc1ccc(C(=O)Nc2sc3c(c2C(N)=O)CCCC3)cc1OC
remaining activity (enzyme activity; inhibitor; 0.5 µM): 82.8%

CN1CCN(C(=O)c2ccc3cc(CCNc4ccnc5ccc(C#N)cc45)ccc3c2)CC1
inhibition (cell-free assay; competition with immobilised ligand; 2 µM): > 35%

Cc1ccc(NC(=O)c2ccc(C)c(C(F)(F)F)c2)cc1C#Cc1nn(C2CCC(O)CC2)c2ncnc(N)c12 (centres unmarked)
remaining signal (cell-free assay; 10 µM): 93%

O=C(Nc1cnn(-c2csc(C(=O)NC3COC3)c2)c1)Nc1ccccc1Cl
remaining activity (enzyme activity; inhibitor; 5 µM): 112%

CNCc1ccccc1-c1csc([C@@H](C)Nc2nc(C)nc3cc(OC)c(OC)cc23)c1
remaining binding (cell-free assay; competition with immobilised ligand; 1 µM): 98%

CN1CC(Oc2cnc(C#N)cc2-c2ccn3nc(NC(=O)C4CC4)cc3c2)C1
inhibition (enzyme activity; inhibitor; 1 µM): 3%

CCCOc1ccc(OC)c(F)c1C(=O)c1ccc(C(=O)N[C@@H]2CNC[C@H]2NC(=O)c2ccc3[nH]ncc3c2)cc1
remaining activity (enzyme activity; inhibitor; 10 µM): 22%

CC1=C(C#N)C(c2ccc3c(c2)c(NC(=O)c2ccccc2C)nn3C)C(C#N)=C(C)N1
remaining binding (cell-free assay; competition with immobilised ligand; 1 µM): 71%

COc1cc2nccc(Oc3ccc(NC(=S)NC(=O)c4ccccc4C)cc3)c2cc1OC
remaining activity (enzyme activity; inhibitor; 0.5 µM): 95.9%

CCCOc1ccc([C@H]2[C@H](C(=O)O)[C@@H](c3ccc4c(c3)OCO4)CN2CC(=O)Nc2c(CC)cccc2CC)cc1
remaining binding (cell-free assay; competition with immobilised ligand; 1 µM): 62%

Cc1cc(NC(=O)c2cccc3cc(-c4cccc5[nH]nc(N)c45)ccc23)ccc1F
activity vs control (enzyme activity; inhibitor; 0.1 µM): 111%
